An excerpt weighted towards active compounds, which were near 3.5% of everything screened.
RGS4 pot: RGS4 potentiation or activation. HEK293 M3R/inducible RGS4, carbachol calcium flux Fluo4; stronger effect = lower value. B-score at 10 µM. actives 0.92% (n = 310,000). AID 463111;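 active = B-score of the integrated calcium signal more than 4 SD below the library mean, with starting fluorescence not abnormally high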;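 note: negative B-score means reduced calcium response which marks RGS4 activation or potentiation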
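Reagent: ECmax carbachol challenge; Test system: M3R-expressing HEK293 line, RGS4 induced by doxycycline; Schedule: overnight RGS4 induction, 30 min dye load 37 °C, 20 min compound RT; Detection: calcium dye Fluo4 fluorescence; Read-out: Agonist-evoked peak-minus-minimum fluorescence over baseline, integrated ratio, B score.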
RGS4 block: human RGS4 inhibition; P49798; HEK293 M3R/RGS4 inducible, Fluo-4 calcium flux; stronger effect = higher value; triggered by carbachol at its EC20; B-score at 10 µM; actives 0.45% (n = 310,000);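 active = B-score, a plate-corrected calcium signal, over three deviations above library mean, with baseline fluorescence within five deviations of library mean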;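 note: RGS4 expression induced by doxycycline in cells with stable M3 receptor; B-score is computed from the integrated fluorescence ratio over baseline after carbachol; higher B-score means a larger calcium signal and so more RGS4 inhibition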
Target sequence (P49798 whole entry, looked up): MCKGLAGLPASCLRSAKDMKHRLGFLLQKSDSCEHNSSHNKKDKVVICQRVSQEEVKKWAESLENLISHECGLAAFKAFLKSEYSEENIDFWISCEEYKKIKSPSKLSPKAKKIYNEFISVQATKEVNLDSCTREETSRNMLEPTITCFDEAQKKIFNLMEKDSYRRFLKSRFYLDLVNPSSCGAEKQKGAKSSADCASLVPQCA
MrgX1 agonist: agonists of human MrgX1 receptor; MrgX1-HEK293 cells, Fluo-4 calcium fluorescence, agonist mode; stronger effect = higher value; B-score at 10 µM; actives 0.44% (n = 310,000);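 active = calcium response B-score plate-corrected fluorescence ratio at least 3 library SD, with starting fluorescence B-score inside 5 SD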
Target sequence (Q96LB2 whole entry, looked up): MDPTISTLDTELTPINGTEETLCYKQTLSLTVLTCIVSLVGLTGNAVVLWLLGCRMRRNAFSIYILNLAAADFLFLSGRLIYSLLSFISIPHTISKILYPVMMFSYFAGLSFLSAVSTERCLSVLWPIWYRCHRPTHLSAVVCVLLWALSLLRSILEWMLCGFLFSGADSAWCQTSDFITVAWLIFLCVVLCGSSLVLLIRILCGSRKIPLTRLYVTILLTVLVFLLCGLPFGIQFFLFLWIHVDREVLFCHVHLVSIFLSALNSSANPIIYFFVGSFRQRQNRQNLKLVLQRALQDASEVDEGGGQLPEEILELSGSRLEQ
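Test system: HEK293 cells stably expressing human MrgX1 receptor; Input: fifteen thousand cells per well; Dosing: compound delivered in addition one of three; Schedule: overnight seeding, then 1 h dark dye loading; Technique: Fluo-4 NW calcium fluorescence; Measure: B-scored fluorescence response ratio; Controls: positive and negative controls per plate.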
MrgX1 PAM: allosterically activates human MrgX1 receptor signaling. actives 0.63% (n = 310,000). Q96LB2. B-score at 10 µM. MrgX1-HEK293, Fluo-4 calcium flux, FDSS; stronger effect = higher value;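 active = plate-corrected calcium response at least 3 library SD above typical, normal starting fluorescence, not activating the receptor alone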;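 note: compound read alongside a low EC10 to EC30 dose of BAM8-22 agonist; peak minus trough fluorescence over baseline measured at the second addition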
MrgX1 antag: antagonists of human MrgX1 receptor; Q96LB2; MRGX1-HEK293 calcium flux, Fluo-4, BAM8-22 antagonism; stronger effect = lower value; B-score at 10 µM; actives 1.3% (n = 310,000); AID 588676;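 active = calcium-response B-score plate-corrected more than 3 library SD below zero, starting fluorescence within 5 deviations, no agonist response on first addition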;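 note: peak minus trough fluorescence over baseline after final BAM8-22 challenge near maximal dose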
MrgX1 allo conf: confirmation of human MrgX1 receptor positive allosteric modulators; shares compounds with MrgX1 PAM; MrgX1-HEK293, Fluo-4 calcium fluorescence, FDSS; activation (ratio percentage), % at 10 µM; actives 13% (n = 1,200);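 active = ratio at least 3 SD above the weak peptide control, stable starting fluorescence, no direct agonism earlier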;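 note: compound followed by low BAM8-22 agonist challenge near EC20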
HEK293 Ca flux: MrgX1 antagonist counter-screen hit in parental HEK293 cells. shares compounds with MrgX1 antag. Fluo-4 calcium fluorescence, FDSS. fluorescence ratio F(max-min)/F0 at 10 µM. actives 2% (n = 4,000);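 active = duplicate-averaged calcium fluorescence ratio at least three times the standard deviation of buffer wells, a nonspecific response in parental cells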
HEK293 Ca counter: activity in parental HEK293 cells without MrgX1 | fluorescence ratio F(max-min)/F0 at 10 µM | shares compounds with MrgX1 antag | actives 0.4% (n = 4,000) | parental HEK293 calcium flux, Fluo-4 fluorescence ratio; stronger effect = higher value | AID 624114;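 active = calcium fluorescence ratio, averaged over duplicates, at least 3 SD of the buffer-well ratio, meaning a nonspecific response in receptor-free cells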;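 note: untransfected parental HEK293 lacking MrgX1 used as counterscreen for MrgX1 allosteric activators; fluorescence change taken during the second addition on a kinetic imager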
HEK293 Ca cntr2: counter-screen for MrgX1 activators: effect in parental HEK293 cells | actives 8.7% (n = 4,000) | shares compounds with MrgX1 antag | fluorescence ratio F(max-min)/F0 at 10 µM | Fluo-4 calcium fluorescence (FDSS); stronger effect = higher value;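 active = calcium fluorescence ratio at least three times the spread of buffer wells, meaning a non-specific response in parental cells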
The depositor's hits bear a star; i = inactive; . = no result shown.

SMILES	RGS4 pot	RGS4 block	MrgX1 agonist	MrgX1 PAM	MrgX1 antag	MrgX1 allo conf	HEK293 Ca flux	HEK293 Ca counter	HEK293 Ca cntr2
CCN(c1ccccc1)S(=O)(=O)c1ccc(Cl)nc1	i	i	i	9.38*	i	i	i	i	i
O=S(=O)(NCCN1CCCC1)c1ccc(Br)cc1	i	i	i	i	i	.	.	.	.
COc1ccc(-c2nsc3c(SCc4ccccc4)ncnc23)cc1	i	i	i	6.76*	i	i	i	i	i
CCOC(=O)c1sc(NC(=O)c2ccccc2OC)nc1C	i	i	i	i	i	.	.	.	.
CCOC(=O)c1c(-c2ccccc2)nc2ccc(C)cn12	i	i	i	9.5*	i	i	i	i	i
Oc1ccc(C2C=C(c3ccc(F)cc3)Nc3ncnn32)cc1 (stereo not drawn)	i	i	.	.	.	.	.	.	.
CCOC(=O)Cc1csc(NC(=O)c2cc3ccccc3o2)n1	i	i	i	6.78*	i	i	i	i	i
COc1ccc(OC)c(S(=O)(=O)N2CCN(C(=O)CCc3ccccc3)CC2)c1	i	i	i	i	i	.	.	.	.
O=C(CN(C1CCCCC1)C1CCCCC1)N1CCc2ccccc2C1	i	i	i	8.79*	i	i	i	i	i
CCc1cccc(NS(=O)(=O)c2ccc3c(c2)NC(=O)C(C)S3)c1 (stereo not drawn)	i	i	i	15.5*	i	i	i	i	i
COc1cccc(C(C#N)N2N=C(C)CC2(C)C)c1O (stereo not drawn)	i	i	i	i	i	.	.	.	.
CCCCN1C[C@H](O)[C@@H](O)[C@H](O)[C@H]1CO	i	i	i	i	i	.	.	.	.
CC(C)CN(CC(C)C)S(=O)(=O)N1CCC(C(=O)NCc2ccc(F)cc2)CC1	i	i	i	i	i	.	.	.	.
COc1ccc(-c2csc3nc(-c4cccnc4)nc(Cl)c23)cc1OC	i	i	i	6.66*	i	3.9%*	i	i	i
COc1ccc(-n2nnnc2SCC(=O)Nc2nnc(C)s2)cc1OC	i	i	i	i	i	.	.	.	.
O=C(CSc1ncn[nH]1)c1ccc2c(c1)OCO2	i	i	i	i	i	.	.	.	.
COc1cc(NC(=O)C(Cc2ccccc2)n2cccc2)cc(OC)c1 (stereo not drawn)	i	i	i	7.07*	i	i	i	i	i
O=C1CN(C(=O)COc2cccc(F)c2)c2ccccc2N1	i	i	i	i	i	.	.	.	.
CC(C)(C)NCC(O)(c1ccc(Cl)cc1)c1ccc(Cl)cc1	i	i	i	i	i	.	.	.	.
CC(=O)c1cccc(NC(=O)c2ccc(CN3CCc4ccccc4C3)cc2)c1	i	i	i	i	i	.	.	.	.
Cc1nc(SCC(=O)Nc2cc(C(N)=O)cc(C(N)=O)c2)c2c(C)c(C)sc2n1	i	i	i	12.7*	i	i	i	i	i
CC1CCC2(CC1)C(Nc1cccc(Cl)c1)=NC(=S)N2CC#N (stereo not drawn)	i	i	i	8.34*	i	i	i	i	i
CCc1nc2ccc(C(=O)N(C)CC(=O)Nc3ccc(Cl)c(C(F)(F)F)c3)cc2nc1CC	i	i	i	13.7*	i	i	i	i	i
COCCCNC(=O)C1c2ccccc2Oc2ccccc21	i	i	i	i	i	.	.	.	.
CCCSc1nnc(N2C(=O)CC(c3ccsc3)C3=C2CCCC3=O)s1 (stereo not drawn)	i	i	i	8.77*	i	i	i	i	i
SMILES	RGS4 pot	RGS4 block	MrgX1 agonist	MrgX1 PAM	MrgX1 antag	MrgX1 allo conf	HEK293 Ca flux	HEK293 Ca counter	HEK293 Ca cntr2
CSCCC(NS(=O)(=O)c1ccc(Cl)cc1)C(=O)O (stereo not drawn)	i	i	i	11*	i	i	i	i	i
CCOc1ccc(NS(=O)(=O)c2ccc3[nH]cc(C(=O)N(CC)CC)c(=O)c3c2)cc1	.	.	i	i	i	.	.	.	.
O=C(c1ccccc1)c1nc[nH]c1C(=O)Nc1ccccc1	i	i	i	9.87*	i	i	i	i	i
CC(C)Sc1nc(N)nc(-c2cccs2)c1C#N	i	i	i	9.05*	i	i	i	i	i
CS(=O)(=O)N1CCc2cc(S(=O)(=O)N3CCN(Cc4ccc5c(c4)OCO5)CC3)ccc21	i	i	i	i	i	.	.	.	.
CCN1CC2CCCC3(C1)C(=O)NC1(CCCCC1)N=C23 (stereo not drawn)	i	i	i	i	i	.	.	.	.
COc1cccc(NC(=O)CN2C(=O)COc3ccc(Cl)cc32)c1	i	i	i	7.73*	i	i	i	i	i
CCOC(=O)c1sc(NC(=O)c2ccccc2C(=O)O)c(C(=O)OCC)c1C	i	i	i	13.1*	i	i	i	i	i
CCOC(=O)c1sc(NC(=O)c2c(C)nn(Cc3ccccc3)c2C)cc1C	.	.	i	i	i	.	.	.	.
CC(=O)c1sc(NC(=O)c2ccccc2)nc1-c1ccccc1	i	i	i	i	i	.	.	.	.
CCOc1ccc(-c2[nH]ncc2Oc2ccccc2OCC)c(O)c1	i	i	i	6.69*	i	i	i	i	i
CCC(c1nnnn1CCc1ccccc1)N1CCN(c2ccc(OC)cc2)CC1 (stereo not drawn)	i	i	i	7.73*	i	i	i	i	i
CC1Cc2ccccc2N1C(=S)NC(=O)c1cccc(Br)c1 (stereo not drawn)	i	i	i	10.2*	i	i	i	i	i
S=c1[nH]nc([C@@H]2C[C@H]2c2ccccc2)n1-c1ccccc1Cl	i	i	i	7.69*	i	i	i	i	i
O=C(Nc1nc(-c2ccccc2)cs1)c1ccco1	i	i	i	i	i	.	.	.	.
Cc1nc(Oc2ccccc2)c2ccsc2n1	i	i	i	9.77*	i	4.8%*	i	i	i

Bioassay records deposited in PubChem by Johns Hopkins Ion Channel Center.
